# ChEMBL document CHEMBL1125609, “Nucleosides and nucleotides. 97. Synthesis of new broad spectrum antineoplastic nucleosides, 2'-deoxy-2'-methylidenecytidine (DMDC) and its derivatives” (J Med Chem, 1991)
# Assays:
# B16 = experiment: In vitro inhibitory activity against Mouse melanoma (B16) cell line.; type: functional, cell-based
# Method in brief: (§1)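 Each tumor cell line seeded at 1 × 10⁴/well and incubated with or without compound for 72 h; growth measured by MTT reduction, OD 570 nm, % inhibition relative to untreated control wells. IC50 (μg/mL) is the concentration giving 50% inhibition of cell growth.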
# L1210 = experiment: In vitro cytotoxic activity against Murine leukemia L1210 cells.; type: functional, cell-based; conditions: Mus musculus
# Method in brief: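 L1210 murine leukemia cells seeded at 1 × 10⁴/well, exposed with or without compound for 72 h; MTT then added and OD 570 nm read. % inhibition = [1 − OD sample/OD control] × 100; IC50 (μg/mL) taken as concentration giving 50% growth inhibition.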
# CCRF-CEM = experiment: In vitro inhibitory activity against Human T-cell acute lymphoblastoid leukemia (CCRF CEM) cell line.; type: functional, cell-based; method in brief: as §1
# PC-13 = experiment: In vitro inhibitory activity against Human lung large-cell carcinoma (PC-13) cell line.; type: functional, cell-based; method in brief: as §1
# [1] = test system: Lewis lung carcinoma cell line; experiment: In vitro inhibitory activity against Mouse Lewis lung carcinoma (3LL) cell line.; type: functional, cell-based; method in brief: as §1
# [2] = test system: KATO III stomach cancer cell line; experiment: In vitro inhibitory activity against Human gastric carcinoma (KATO III) cell line.; type: functional, cell-based; method in brief: as §1
# P-36 (Homo sapiens) = experiment: In vitro inhibitory activity against Human melanoma (P-36) cell line.
# MOLT-4 = experiment: In vitro inhibitory activity against Human T-cell acute lymphoblastic leukemia (MOLT-4) cell line.; type: functional, cell-based; method in brief: as §1
# PC-14 = experiment: In vitro inhibitory activity against Human lung adenocarcinoma (PC-14) cell line.; type: functional, cell-based; method in brief: as §1
# KB = experiment: In vitro inhibitory activity against Human oral epidermoid carcinoma (KB) cell line.; type: functional, cell-based; method in brief: as §1
# U-937 = experiment: In vitro inhibitory activity against Human histiocytic lymphoma (U-937) cell line.; type: functional, cell-based; method in brief: as §1
# PC-6 = experiment: In vitro inhibitory activity against Human lung small-cell carcinoma (PC-6) cell line.; type: functional, cell-based; method in brief: as §1
# T-24 = experiment: In vitro inhibitory activity against Human bladder transitional-cell carcinoma (T-24) cell line.; type: functional, cell-based; method in brief: as §1
# PC10 = experiment: In vitro inhibitory activity against Human lung squamous cell carcinoma (PC-10) cell line.; type: functional, cell-based; method in brief: as §1
# HL-60 = experiment: In vitro inhibitory activity against Human promyelocytic leukemia (HL-60) cell line.; type: functional, cell-based; method in brief: as §1
# SW480 = experiment: In vitro inhibitory activity against Human colon adenocarcinoma (SW-480) cell line.; type: functional, cell-based; method in brief: as §1
# TE-2 = experiment: In vitro inhibitory activity against Human esophagus adenocarcinoma (TE-2) cell line.; type: functional, cell-based; method in brief: as §1
compound,measurement,setting,value
C=C1C(n2ccc(N)nc2=O)O[C@H](CO)[C@@H]1O (stereo partly drawn),IC50,B16,3 µg/mL
same,IC50,L1210,0.37 µg/mL
same,IC50,CCRF-CEM,0.067 µg/mL
same,IC50,PC-13,1 µg/mL
same,IC50,[1],16 µg/mL
same,IC50,[2],8.3 µg/mL
same,IC50,P-36 (Homo sapiens),0.36 µg/mL
same,IC50,MOLT-4,0.041 µg/mL
same,IC50,PC-14,> 100 µg/mL
same,IC50,KB,1.4 µg/mL
same,IC50,U-937,0.44 µg/mL
same,IC50,PC-6,39 µg/mL
same,IC50,T-24,1.1 µg/mL
same,IC50,PC10,> 100 µg/mL
same,IC50,HL-60,0.04 µg/mL
C=C1C(n2cc(CC)c(=O)[nH]c2=O)O[C@H](CO)[C@@H]1O (stereo partly drawn),IC50,L1210,> 100 µg/mL
C=C1C(n2cc(Cl)c(N)nc2=O)O[C@H](CO)[C@@H]1O (stereo partly drawn),IC50,L1210,> 100 µg/mL
C#Cc1cn(C2O[C@H](CO)[C@H](O)C2=C)c(=O)[nH]c1=O (stereo partly drawn),IC50,L1210,> 100 µg/mL
C=C1C(n2cc(C)c(=O)[nH]c2=O)O[C@H](CO)[C@@H]1O (stereo partly drawn),IC50,L1210,50 µg/mL
C=C1C(n2cc(F)c(=O)[nH]c2=O)O[C@H](CO)[C@@H]1O (stereo partly drawn),IC50,L1210,> 100 µg/mL
C=C1[C@H](n2ccc(=O)[nH]c2=O)O[C@H](CO)[C@H]1O,IC50,L1210,> 100 µg/mL
C=C1C(n2cc(I)c(N)nc2=O)O[C@H](CO)[C@@H]1O (stereo partly drawn),IC50,L1210,> 100 µg/mL
C=C1C(n2cc(Br)c(=O)[nH]c2=O)O[C@H](CO)[C@@H]1O (stereo partly drawn),IC50,L1210,> 100 µg/mL
C=C1C(n2cc(Br)c(N)nc2=O)O[C@H](CO)[C@@H]1O (stereo partly drawn),IC50,L1210,> 100 µg/mL
C=C1C(n2cc(CC)c(N)nc2=O)O[C@H](CO)[C@@H]1O (stereo partly drawn),IC50,L1210,> 100 µg/mL
C=C1C(n2cc(I)c(=O)[nH]c2=O)O[C@H](CO)[C@@H]1O (stereo partly drawn),IC50,L1210,> 100 µg/mL
C=C1C(n2cc(F)c(N)nc2=O)O[C@H](CO)[C@@H]1O (stereo partly drawn),IC50,B16,9.2 µg/mL
same,IC50,L1210,0.33 µg/mL
same,IC50,CCRF-CEM,0.1 µg/mL
same,IC50,PC-13,1.4 µg/mL
same,IC50,[1],22 µg/mL
same,IC50,[2],8.3 µg/mL
same,IC50,P-36 (Homo sapiens),0.25 µg/mL
same,IC50,SW480,4.4 µg/mL
same,IC50,MOLT-4,0.03 µg/mL
same,IC50,TE-2,1.8 µg/mL
same,IC50,PC-14,> 100 µg/mL
same,IC50,KB,1.4 µg/mL
same,IC50,U-937,0.4 µg/mL
same,IC50,PC-6,16 µg/mL
same,IC50,T-24,0.94 µg/mL
same,IC50,PC10,> 100 µg/mL
same,IC50,HL-60,0.053 µg/mL
C=C1C(n2cc(Cl)c(=O)[nH]c2=O)O[C@H](CO)[C@@H]1O (stereo partly drawn),IC50,L1210,> 100 µg/mL
C=C1C(n2cc(C)c(N)nc2=O)O[C@H](CO)[C@@H]1O (stereo partly drawn),IC50,B16,> 100 µg/mL
same,IC50,L1210,58 µg/mL
same,IC50,CCRF-CEM,> 1 µg/mL
same,IC50,PC-13,> 100 µg/mL
same,IC50,[1],> 100 µg/mL
same,IC50,[2],> 100 µg/mL
same,IC50,P-36 (Homo sapiens),> 100 µg/mL
same,IC50,SW480,> 100 µg/mL
same,IC50,MOLT-4,> 100 µg/mL
same,IC50,TE-2,> 100 µg/mL
same,IC50,PC-14,> 100 µg/mL
same,IC50,KB,> 100 µg/mL
same,IC50,U-937,> 10 µg/mL
same,IC50,PC-6,> 100 µg/mL
same,IC50,T-24,> 100 µg/mL
same,IC50,PC10,> 100 µg/mL
same,IC50,HL-60,3 µg/mL
Nc1ccn([C@@H]2O[C@H](CO)[C@@H](O)[C@@H]2O)c(=O)n1 [CYTARABINE],IC50,B16,0.24 µg/mL
same,IC50,CCRF-CEM,0.32 µg/mL
same,IC50,PC-13,> 100 µg/mL
same,IC50,[2],> 100 µg/mL
same,IC50,P-36 (Homo sapiens),11.1 µg/mL
same,IC50,SW480,> 100 µg/mL
same,IC50,TE-2,> 100 µg/mL
same,IC50,PC-14,> 100 µg/mL
same,IC50,KB,30.5 µg/mL
same,IC50,U-937,0.46 µg/mL
same,IC50,PC-6,50 µg/mL
same,IC50,T-24,0.5 µg/mL
same,IC50,PC10,> 100 µg/mL
same,IC50,HL-60,> 0.1 µg/mL
O=c1[nH]cc(F)c(=O)[nH]1 [FLUOROURACIL],IC50,B16,2.6 µg/mL
same,IC50,[2],3.7 µg/mL
same,IC50,P-36 (Homo sapiens),10.7 µg/mL
same,IC50,PC-14,10 µg/mL
same,IC50,KB,12.1 µg/mL
same,IC50,U-937,3.5 µg/mL
same,IC50,PC10,> 100 µg/mL
same,IC50,HL-60,1.3 µg/mL
